The values that follow come from ChEMBL document CHEMBL1136818, “The development of new triazole based inhibitors of tumor necrosis factor-alpha (TNF-alpha) production” (Bioorg Med Chem Lett, 2003).

Several values for one entry are separate records, joined by “and”; a condition that tells them apart may be missing. Identical values can stand only once.

Usually IC50 stands for the midpoint of a concentration-inhibition curve. A word on the half-life: it is the time in which the quantity being followed falls by half. As usually defined, the clearance is a measure of how efficiently the substance is removed, as volume per time. In general, bioavailability refers to the share of a dose that reaches the circulation, judged against a reference dose that is usually intravenous. Read a low bioavailability as poor availability.

The subject of data set [1] is THP-1. The experiment in a line: Inhibitory activity against TNF-alpha production using lipopolysaccharide stimulated human monocytic cells. The data set is classed as functional, cell-based. In outline:
(§1)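 THP-1 human monocytic cells (2.0 × 10^5/well), in duplicate cultures, preincubated 15 min with or without inhibitor at various concentrations, then stimulated with LPS 2 μg/mL. TNF-α released measured by ELISA 4 h after stimulation; cell viability after the 4 h incubation checked by MTS assay. Standard deviation typically ±30% of the mean or less.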

Data set [2] in a line: Half life period was determined. The format is ADME, organism-based. The settings on record: rat, in vivo.
A short description of data set [3]: Clearance was determined. The conditions noted are these: rat, in vivo. The data set is classed as ADME, organism-based.
A short description of data set [4]: Oral bioavailability in the rat was determined. The data set is classed as ADME, organism-based. The conditions noted are these: in vivo.
Data set [5] relates to THP-1. The experiment in a line: Inhibitory activity against TNF-alpha production using lipopolysaccharide (LPS) stimulated human monocytic cells (THP-1); NA: Not active. The format is functional, cell-based. In outline: as §1

For the compound `CCOCn1nnc(-c2ccnc(Oc3cccc(NC(C)=O)c3)n2)c1-c1ccc(F)cc1`, in the data set with THP-1 [1] (Homo sapiens, THP-1), the IC50 is 189 nM. This counts as sub-micromolar.

Take `COCCn1nc(-c2ccncc2)c(-c2ccc(F)cc2)n1`: in the data set on THP-1 [1] (Homo sapiens, THP-1), the IC50 was 3760 nM.

For `CCOCn1nnc(-c2ccc(F)cc2)c1-c1ccnc(N[C@H](C)c2ccccc2)n1`, in the data set on THP-1 [1] (Homo sapiens, THP-1), the IC50 is 46 nM. This IC50 lies about 82-fold lower than the previous one.

For the compound `Fc1ccc(-c2[nH]nnc2-c2ccncc2)cc1`, the IC50 in the data set on THP-1 [1] (Homo sapiens, THP-1) stood at 12.5 nM.

`CCOCn1nnc(-c2ccc(F)cc2)c1-c1ccnc(N[C@@H](C)c2ccccc2)n1`: the 50% inhibitory concentration (IC50) in the data set with THP-1 [1] (Homo sapiens, THP-1) came to 54 nM.

As to `O=C(Nc1ccccc1)n1nc(-c2ccncc2)c(-c2ccc(F)cc2)n1`, the IC50 with THP-1 [1] (Homo sapiens, THP-1) was > 10000 nM.

As for `COc1ccc(S(=O)(=O)n2nc(-c3ccncc3)c(-c3ccc(F)cc3)n2)cc1`, 4800 nM corresponded to half-maximal inhibition with THP-1 [1] (Homo sapiens, THP-1) (IC50).

In the case of `CCOCn1nnc(-c2ccncc2)c1-c1ccc(F)cc1`, in the data set on THP-1 [1] (Homo sapiens, THP-1), the IC50 was 490 nM. This IC50 is about 9.8-fold lower than that of the compound before.

Consider `CCOCn1nnc(-c2ccnc(NCc3ccccc3)n2)c1-c1ccc(F)cc1`, for which, in the data set with THP-1 [1] (Homo sapiens, THP-1), half-maximal inhibition (IC50) required 557 nM. The IC50 values of the last two compounds are within 1.5-fold of each other.

In the data set on THP-1 [1] (Homo sapiens, THP-1), `COc1ccc(-n2nc(-c3ccncc3)c(-c3ccc(F)cc3)n2)cc1` yielded an IC50 of 1320 nM.

The compound `CCOCn1nnc(-c2ccnc(N[C@H](C)c3ccccc3)n2)c1-c1ccc(F)cc1` registered an IC50 in the data set on THP-1 [1] (Homo sapiens, THP-1) of 1600 nM.

Turning to `CCOCn1nnc(-c2ccc(F)cc2)c1-c1ccnc(Oc2cccc(NC(C)=O)c2)n1`, the half-life in data set [2] is 2.2 h. This compound yielded a clearance in data set [3] of 36.5 mL/min/kg. This compound also gave an IC50 with THP-1 [1] (Homo sapiens, THP-1) of 8 nM. Also, the bioavailability in data set [4] came to 56%.

As to `CCOCn1nnc(-c2ccc(F)cc2)c1-c1ccnc(NCc2ccccc2)n1`, inhibition in the data set on THP-1 [1] (Homo sapiens, THP-1) was half-maximal at 100 nM (IC50).

Consider `CCOCn1nnc(-c2ccc(F)cc2)c1-c1ccnc(Oc2ccccc2)n1`, for which, in the data set on THP-1 [1] (Homo sapiens, THP-1), 74 nM corresponded to half-maximal inhibition (IC50).

On to `Fc1ccc(-c2nn(C(=S)Sc3ccccc3)nc2-c2ccncc2)cc1`, for which half-maximal inhibition with THP-1 [1] (Homo sapiens, THP-1) (IC50) required 3720 nM. This IC50 is about 50-fold higher than that of the compound before.

On to `CCOCn1nnc(-c2ccnc(N[C@@H](C)c3ccccc3)n2)c1-c1ccc(F)cc1`, for which the half-inhibitory concentration (IC50) in the data set on THP-1 [1] (Homo sapiens, THP-1) is 306 nM. Compared with the last compound, the IC50 is about 12-fold lower.

With `CCOCn1nnc(-c2ccnc(Oc3ccccc3)n2)c1-c1ccc(F)cc1`, the IC50 in the data set on THP-1 [1] (thp-1) was 611 nM and 164 nM.

On to `CCOCn1nc(-c2ccc(F)cc2)c(-c2ccnc(Oc3ccccc3)n2)n1`, for which the IC50 with THP-1 [1] (Homo sapiens, THP-1) turned out to be 4020 nM.

For the compound `CCOCn1nnc(-c2ccc(F)cc2)c1-c1ccncc1`, the IC50 entry in the data set with THP-1 [5] is “Not Active”.

In the case of `COc1ccc(-n2nc(-c3ccncc3)c(-c3ccc(F)cc3)n2)cc1OC`, 744 nM corresponded to half-maximal inhibition in the data set with THP-1 [1] (Homo sapiens, THP-1) (IC50).

Turning to `CCOCn1nc(-c2ccncc2)c(-c2ccc(F)cc2)n1`, in the data set with THP-1 [1] (thp-1), 490 nM corresponded to half-maximal inhibition (IC50).

Compound `COc1ccc(C(=O)n2nc(-c3ccncc3)c(-c3ccc(F)cc3)n2)cc1` displayed an IC50 with THP-1 [1] (Homo sapiens, THP-1) of 3300 nM. This counts as single-digit micromolar.

Compound `COCn1nc(-c2ccncc2)c(-c2ccc(F)cc2)n1` came in with an IC50 with THP-1 [1] (Homo sapiens, THP-1) of 7590 nM.

Regarding `CN(C(=O)n1nc(-c2ccncc2)c(-c2ccc(F)cc2)n1)c1ccccc1`, the IC50 with THP-1 [1] (Homo sapiens, THP-1) was 1920 nM. This IC50 lies about 4-fold lower than the previous one.

In the data set on THP-1 [1] (Homo sapiens, THP-1), `CCOC(=O)n1nc(-c2ccncc2)c(-c2ccc(F)cc2)n1` came in with an IC50 of 3830 nM.

`C[S+]([O-])c1ccc(-c2nc(-c3ccc(F)cc3)c(-c3ccncc3)[nH]2)cc1` (centres undefined) [SB-203580]: half-maximal inhibition in the data set on THP-1 [1] (Homo sapiens, THP-1) (IC50) required 72 nM.
